Data taken from ChEMBL document CHEMBL3091321, “Design, synthesis and cytotoxicity of novel 3'-N-alkoxycarbonyl docetaxel analogs” (Bioorg Med Chem Lett, 2013).

What was measured:
[1] = test system: A549; test: Cytotoxicity against human A549 cells after 48 hrs by MTT assay; format: functional, cell-based; conditions: A549, 48 h
Summary of the method: (§1)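 Cells were exposed to drug for 48 h at seven ten-fold dilutions down to 0.1 nM. MTT in RPMI-1640 was then added for a further 4 h at 37 °C. Formazan was dissolved in DMSO and absorbance read at 570 nm after 5 min. Each run was done in triplicate. IC₅₀ is given as mean ± SD of three independent experiments.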

[2] = test system: SK-OV-3; test: Cytotoxicity against human SKOV3 cells after 48 hrs by MTT assay; format: functional, cell-based; conditions: SK-OV-3, 48 h; summary of the method: as §1
[3] = test system: A549; test: Ratio of taxol IC50 to compound IC50 for human A549 cells; format: functional
[4] = test system: A549; test: Ratio of docetaxel IC50 to compound IC50 for human A549 cells; format: functional

Compound	IC50 [1] [nM]	IC50 [2] [nM]	Ratio IC50 [3]	Ratio IC50 [4]
CC(=O)O[C@@]12CO[C@@H]1C[C@H](O)[C@@]1(C)C(=O)[C@H](O)C3=C(C)[C@@H](OC(=O)[C@H](O)[C@@H](NC(=O)O[C@H](C)C(C)C)c4ccccc4)C[C@@](O)([C@@H](OC(=O)c4ccccc4)[C@H]21)C3(C)C	35	13	–	–
CC(=O)O[C@@]12CO[C@@H]1C[C@H](O)[C@@]1(C)C(=O)[C@H](O)C3=C(C)[C@@H](OC(=O)[C@H](O)[C@@H](NC(=O)O[C@@H](C)C(C)C)c4ccccc4)C[C@@](O)([C@@H](OC(=O)c4ccccc4)[C@H]21)C3(C)C	60	17	–	–
CC[C@@H](C)OC(=O)N[C@@H](c1ccccc1)[C@@H](O)C(=O)O[C@H]1C[C@@]2(O)[C@@H](OC(=O)c3ccccc3)[C@@H]3[C@]4(OC(C)=O)CO[C@@H]4C[C@H](O)[C@@]3(C)C(=O)[C@H](O)C(=C1C)C2(C)C	18	13	–	–
CC[C@H](C)OC(=O)N[C@@H](c1ccccc1)[C@@H](O)C(=O)O[C@H]1C[C@@]2(O)[C@@H](OC(=O)c3ccccc3)[C@@H]3[C@]4(OC(C)=O)CO[C@@H]4C[C@H](O)[C@@]3(C)C(=O)[C@H](O)C(=C1C)C2(C)C	40	27	–	–
CCC(C)(C)OC(=O)N[C@@H](c1ccccc1)[C@@H](O)C(=O)O[C@H]1C[C@@]2(O)[C@@H](OC(=O)c3ccccc3)[C@@H]3[C@]4(OC(C)=O)CO[C@@H]4C[C@H](O)[C@@]3(C)C(=O)[C@H](O)C(=C1C)C2(C)C	13	5.9	>65	>65
CCCC(C)(C)OC(=O)N[C@@H](c1ccccc1)[C@@H](O)C(=O)O[C@H]1C[C@@]2(O)[C@@H](OC(=O)c3ccccc3)[C@@H]3[C@]4(OC(C)=O)CO[C@@H]4C[C@H](O)[C@@]3(C)C(=O)[C@H](O)C(=C1C)C2(C)C	10	2.9	>65	>65
CC(=O)O[C@@]12CO[C@@H]1C[C@H](O)[C@@]1(C)C(=O)[C@H](O)C3=C(C)[C@@H](OC(=O)[C@H](O)[C@@H](NC(=O)OC(C)(C)C(C)C)c4ccccc4)C[C@@](O)([C@@H](OC(=O)c4ccccc4)[C@H]21)C3(C)C	12	2.7	>65	>65
CC(=O)O[C@@]12CO[C@@H]1C[C@H](O)[C@@]1(C)C(=O)[C@H](O)C3=C(C)[C@@H](OC(=O)[C@H](O)[C@@H](NC(=O)OC(C)(C)CF)c4ccccc4)C[C@@](O)([C@@H](OC(=O)c4ccccc4)[C@H]21)C3(C)C	140	–	–	–
CC(=O)O[C@@]12CO[C@@H]1C[C@H](O)[C@@]1(C)C(=O)[C@H](O)C3=C(C)[C@@H](OC(=O)[C@H](O)[C@@H](NC(=O)OC(C)C(C)C)c4ccccc4)C[C@@](O)([C@@H](OC(=O)c4ccccc4)[C@H]21)C3(C)C (mixture of isomers)	47	16	–	–
CCC(C)OC(=O)N[C@@H](c1ccccc1)[C@@H](O)C(=O)O[C@H]1C[C@@]2(O)[C@@H](OC(=O)c3ccccc3)[C@@H]3[C@]4(OC(C)=O)CO[C@@H]4C[C@H](O)[C@@]3(C)C(=O)[C@H](O)C(=C1C)C2(C)C (mixture of isomers)	30	22	–	–
CC(=O)O[C@@]12CO[C@@H]1C[C@H](O)[C@@]1(C)C(=O)[C@H](O)C3=C(C)[C@@H](OC(=O)[C@H](O)[C@@H](NC(=O)OC(C)(C)C)c4ccccc4)C[C@@](O)([C@@H](OC(=O)c4ccccc4)[C@H]21)C3(C)C [DOCETAXEL]	850	5	–	–
CC(=O)O[C@H]1C(=O)[C@@]2(C)[C@H]([C@H](OC(=O)c3ccccc3)[C@]3(O)C[C@H](OC(=O)[C@H](O)[C@@H](NC(=O)c4ccccc4)c4ccccc4)C(C)=C1C3(C)C)[C@]1(OC(C)=O)CO[C@@H]1C[C@@H]2O [PACLITAXEL]	930	35	–	–
